# T cruzi growth-1: inhibitors of T. cruzi proliferation; T. cruzi beta-gal in NIH3T3, GalScreen luminescence, 90 h; hit rate 5.9% among 77,000; inhibition, % at 8.34 µM; AID 624255;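 active means mean inhibition above about 93%, with at least 55% of replicates each passing it, limit read from the data, passing the limit was not always enough; inconclusive means only one of those two conditions holds; inactive means neither condition holds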
# IDH1 mut inh: blocks human IDH1 R132H reductase activity. O75874. AID 624101. hit rate 0.18% among 70,000. diaphorase/resazurin fluorescence, 60 min. inhibition, % at 10 µM; in the data active means inhibition above about 34%; inconclusive means no clear call, values can overlap the other calls; inactive means below about 11%
# GASC1 inh: inhibitors of human demethylase GASC-1 KDM4C | hit rate 0.15% among 96,000 | inhibition, % at 12.5 µM | GST-KDM4C 2-372, H3K9me3 peptide, LANCE TR-FRET;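 active means mean replicate inhibition above about 25%, with at least 55% of replicates also reaching it, limit read from the data, passing the limit was not always enough; inconclusive means only one of those two conditions met; inactive means neither condition met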
# Target sequence (Q9H3R0 2-372 limits assumed): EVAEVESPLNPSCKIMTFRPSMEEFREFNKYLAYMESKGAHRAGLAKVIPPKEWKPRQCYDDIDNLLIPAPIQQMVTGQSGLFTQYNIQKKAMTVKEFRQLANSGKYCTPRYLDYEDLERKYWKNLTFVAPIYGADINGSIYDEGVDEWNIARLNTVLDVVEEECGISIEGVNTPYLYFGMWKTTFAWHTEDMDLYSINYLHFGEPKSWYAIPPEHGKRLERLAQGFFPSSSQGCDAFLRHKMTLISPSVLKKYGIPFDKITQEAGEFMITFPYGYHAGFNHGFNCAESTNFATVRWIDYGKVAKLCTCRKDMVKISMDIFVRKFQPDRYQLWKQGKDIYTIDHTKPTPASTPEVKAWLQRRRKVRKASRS
#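 Material: GST-tagged GASC-1 (JMJD2C) catalytic fragment, aa 2-372. Input: enzyme final amount 10 nM. Medium: HEPES buffer, pH 7.5, plus ascorbate. Reagent: H3K9me3 peptide substrate, Fe(II), 2-oxoglutarate. Doses: single dose. Times: reaction 30 min RT, detection step 1 h RT. Measured by: LANCE TR-FRET. Evaluation: Fall in 671/618 emission ratio as inhibition.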
# T cruzi growth-2: blocks T. cruzi growth in NIH3T3 host cells; shares compounds with T cruzi growth-1; T. cruzi beta-gal in NIH3T3, GalScreen luminescence, 90 h; inhibition, % at 8.35 µM; hit rate 72% among 5,600; AID 651739;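 active means mean replicate inhibition above about 95% and at least 55% of replicates individually reaching it, limit read from the data; inconclusive means only one of the two criteria is met; inactive means neither criterion is met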
# T cruzi growth-3: Trypanosoma cruzi proliferation inhibition | inhibition, % at 2.09 µM | AID 651740 | T. cruzi beta-gal in NIH3T3, GalScreen luminescence, 90 h | hit rate 21% among 5,600 | shares compounds with T cruzi growth-1;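 active means mean inhibition above about 95%, with at least 55% of replicates also reaching it, limit read from the data; inconclusive means meets just one of the two conditions; inactive means meets neither condition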
# 3T3 cytotox: cytotoxicity in mouse NIH/3T3 fibroblasts | cytotoxicity (signal decrease), % at 8.35 µM | hit rate 14% among 5,600 | NIH/3T3 viability, CellTiter-Glo ATP luminescence, 90 h | AID 651742 | shares compounds with T cruzi growth-1;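 active means mean signal decrease across replicates above about 35% based on untreated-well scatter, with enough replicates individually passing, limit read from the data; inconclusive means no rule stated though some were filed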
# NIH3T3 tox 2: cytotoxicity in mouse NIH/3T3 fibroblasts; shares compounds with T cruzi growth-1; NIH/3T3 viability, CellTiter-Glo ATP luminescence, 90 h; hit rate 56% among 5,600; inhibition, % at 24.9 µM;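 active means mean loss of cell viability signal at or above a set limit, and enough replicates individually reaching it; inconclusive means meets only the mean limit or only the replicate share; inactive means meets neither condition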
# Hits are given with their value; – = inactive; ? = inconclusive; · = no result given; ! = a repeat was not active. The full list was thinned out, with hits kept by preference.
SMILES,T cruzi growth-1,IDH1 mut inh,GASC1 inh,T cruzi growth-2,T cruzi growth-3,3T3 cytotox,NIH3T3 tox 2
O=C(C[C@@H]1CC[C@H]2[C@@H](COC[C@H](O)CN2S(=O)(=O)c2ccc(F)cc2)O1)NCC1CCCCC1,–,·,–,·,·,·,·
CN(C)C(=O)[C@H]1[C@H](CO)[C@H]2Cn3c(ccc(-c4ccncc4)c3=O)[C@H]2N1Cc1ccccc1,–,·,–,·,·,·,·
C[C@@H]1CN([C@H](C)CO)C(=O)c2cc(NC(=O)Nc3cccc4ccccc34)ccc2O[C@@H](C)CCCCO[C@@H]1CN(C)Cc1ccc2c(c1)OCO2,?,–,–,97.6,108.7,–,37.7
O=C(C[C@H]1CC[C@H]2[C@@H](COC[C@H](O)CN2Cc2ccc(F)cc2)O1)N1CCc2ccccc2C1,–,·,–,·,·,·,·
C[C@@H]1CN([C@H](C)CO)C(=O)Cc2cc(NC(=O)CCN3CCOCC3)ccc2O[C@H]1CN(C)Cc1ccccc1,–,–,–,·,·,·,·
Cn1cnc(S(=O)(=O)N2CCCCN3[C@H](C2)[C@@H](c2ccc(-c4cccc(F)c4)cc2)[C@@H]3CO)c1,103,·,–,96,–,–,?
C[C@H](CO)N1C[C@H](C)[C@@H](CN(C)C(=O)c2ccccc2F)Oc2cc(C#CCN(C)C)ccc2S1(=O)=O,–,–,–,·,·,·,·
CC(C)C#Cc1ccc([C@@H]2[C@@H](C#N)N(C(=O)C3CC3)[C@H]2CO)cc1,–,·,–,·,·,·,·
COc1ccc(C#Cc2ccc([C@@H]3[C@@H](CO)N4CCCCN(Cc5ccccc5F)C[C@H]34)cc2)cc1,–,·,–,·,·,·,·
CN1c2ccc(Br)cc2[C@H]2[C@H](CCN2C(=O)C2CC2)[C@H]1CO,104.4,·,–,–,–,–,–
CCCC#Cc1ccc([C@H]2[C@@H](C#N)N(C(=O)CN3CCOCC3)[C@@H]2CO)cc1,104.5,·,–,98.1,–,–,–
O=C(Cc1ccccn1)N[C@H]1CC[C@@H](CCNS(=O)(=O)c2cccc(F)c2)O[C@H]1CO,–,–,–,·,·,·,·
O=C(COc1ccccc1Cl)Nc1ccccc1[N+](=O)[O-],·,–,·,·,·,·,·
COCC(=O)N(C)C[C@@H]1Oc2cc(C#CCN(C)C)ccc2S(=O)(=O)N([C@H](C)CO)C[C@H]1C,–,–,–,·,·,·,·
COc1ccccc1CNC(=O)C[C@H]1C[C@@H]2c3cc(N(C)C)ccc3O[C@@H]2[C@H](CO)O1,–,–,–,·,·,·,·
C[C@H](O)C#Cc1ccc2c(c1)O[C@@H](CN(C)Cc1ccc(-c3ccccc3)cc1)[C@H](C)CN([C@@H](C)CO)S2(=O)=O,113!,–,–,101,99,114,108
O=C(CSc1nc(-c2ccc(Cl)cc2)cc(C(F)(F)F)n1)c1cccc([N+](=O)[O-])c1,·,–,·,·,·,·,·
Cc1ccc(S(=O)(=O)N(C)C[C@@H]2OCCCC[C@H](C)Oc3ccc(NC(=O)Nc4ccc5c(c4)OCO5)cc3C(=O)N([C@H](C)CO)C[C@H]2C)cc1,·,–,–,·,·,·,·
CCCC#Cc1ccc2c(c1)O[C@@H](CN(C)C(=O)C1CCCCC1)[C@H](C)CN([C@H](C)CO)S2(=O)=O,–,·,–,·,·,·,·
CN1CCN(C(=O)[C@@H]2[C@@H](CO)[C@@H]3Cn4c(ccc(-c5cccnc5)c4=O)[C@@H]3N2CC2CC2)CC1,–,·,–,·,·,·,·
C[C@@H]1CCCCO[C@@H](CN(C)S(=O)(=O)c2ccc(F)cc2)[C@H](C)CN([C@@H](C)CO)C(=O)c2cc(NC(=O)Nc3ccc(F)cc3)ccc2O1,98,·,–,105,–,–,–
C[C@@H]1CCCCO[C@H](CN(C)C(=O)Nc2ccc(C(F)(F)F)cc2)[C@H](C)CN([C@H](C)CO)C(=O)c2cc(NS(=O)(=O)c3ccccc3)ccc2O1,–,·,–,·,·,·,·
COc1ccc(-c2ccc([C@H]3[C@H](C#N)N(C(=O)NC4CCCCC4)[C@H]3CO)cc2)cc1,101,·,–,102,–,–,75
CC=Cc1ccc2n(c1=O)C[C@@H]1[C@@H](CO)[C@H](C(=O)N3CCc4ccccc4C3)[C@H]2N1CCC (mixture of isomers),103,·,–,–,–,–,–
CC(C)(C)[S@@](=O)N1Cc2cc(C(=O)N3CCCCC3)nc(-c3cccc(-c4ccc(C#N)cc4)c3)c2[C@H]1CCO,–,–,–,·,·,·,·
SMILES,T cruzi growth-1,IDH1 mut inh,GASC1 inh,T cruzi growth-2,T cruzi growth-3,3T3 cytotox,NIH3T3 tox 2
C[C@H]1CN([C@@H](C)CO)C(=O)c2cccc(NC(=O)Nc3cccc4ccccc34)c2O[C@H]1CN(C)C(=O)Nc1ccc(F)cc1,116,–,–,109,–,–,?
C/C=C/c1ccc([C@@H]2[C@@H](CO)N[C@@H]2CN(CC)C(=O)c2ccccn2)cc1,100.2,·,–,–,–,–,–
COc1ccc(NC(=O)CNC(=O)c2ccccc2F)cc1Cl,·,–,·,·,·,·,·
CCCNC(=O)C[C@H]1C[C@@H]2c3cc(NC(=O)Nc4ccccc4F)ccc3O[C@@H]2[C@H](CO)O1,–,–,–,·,·,·,·
C[C@H](CO)N1C[C@H](C)[C@H](CN(C)Cc2ccccc2)Oc2ncc(C#CC3(O)CCCC3)cc2C1=O,102,–,–,–,–,–,–
COc1ccc(S(=O)(=O)Nc2ccc3c(c2)C(=O)N([C@H](C)CO)C[C@@H](C)[C@@H](CN(C)Cc2ccc(Cl)c(Cl)c2)O3)cc1,–,–,–,·,·,·,·
C[C@@H]1CN([C@@H](C)CO)C(=O)c2cccc(NC(=O)CCCCCC(=O)Nc3ccccc3N)c2O[C@@H]1CN(C)S(=O)(=O)c1ccc(Cl)cc1,98,–,–,103,–,–,–
COc1ccc(NC(=O)N(C)C[C@@H]2Oc3cc(-c4ccncc4)ccc3S(=O)(=O)N([C@H](C)CO)C[C@H]2C)cc1,–,–,–,·,·,·,·
C[C@@H]1CN([C@H](C)CO)C(=O)CCCn2cc(nn2)CO[C@@H]1CN(C)C(=O)CCC(F)(F)F,?,–,–,–,–,–,–
C[C@H](CO)N1C[C@H](C)[C@@H](CN(C)Cc2ccccc2)Oc2ncc(C#Cc3ccccn3)cc2C1=O,–,–,–,·,·,·,·
CCC(=O)Nc1ccc2c(c1)C(=O)N(C)C[C@@H](OC)[C@H](C)CN(Cc1cc(-c3ccccc3)on1)[C@H](C)CO2,–,–,–,·,·,·,·
O=C(C[C@H]1C[C@H]2c3cc(NC(=O)NC4CCCCC4)ccc3O[C@H]2[C@@H](CO)O1)NCc1ccccc1,97.4,–,–,–,–,–,–
COc1ccccc1CNC(=O)C[C@H]1C[C@H]2c3cc(NC(=O)NC4CCCC4)ccc3O[C@H]2[C@@H](CO)O1,–,–,–,·,·,·,·
CCOC(=O)c1c(NC(=S)Nc2cc(OC)c(Cl)cc2OC)sc(C)c1-c1ccccc1,·,–,·,·,·,·,·
CN(C)C(=O)[C@H]1[C@H](CO)[C@H]2Cn3c(ccc(C4=CCCC4)c3=O)[C@H]2N1Cc1ccccn1,–,·,–,·,·,·,·
Cc1ccccc1-c1ccc2c(c1)O[C@H](CN(C)C(=O)Nc1ccc(C(F)(F)F)cc1)[C@H](C)CN([C@@H](C)CO)S2(=O)=O,–,–,–,·,·,·,·
Cc1ccccc1-c1ccc([C@H]2[C@H](CO)N3CCCCN(S(=O)(=O)c4ccc(F)cc4)C[C@@H]23)cc1,112,·,–,100,110,?,104
CCCN1C[C@H](C)[C@@H](OC)CN(C)C(=O)c2cc(NC(=O)CC)ccc2OC[C@H]1C,–,–,–,·,·,·,·
C[C@@H]1CN([C@@H](C)CO)S(=O)(=O)c2ccc(C#CC(C)(C)O)cc2O[C@H]1CN(C)Cc1ccccc1,–,–,·,·,·,·,·
CCN(C[C@@H]1N[C@H](CO)[C@H]1c1ccc(C2=CCCC2)cc1)C(=O)c1ccncc1,–,·,–,·,·,·,·

# Screening data: PubChem, Broad Institute
